Assay results reported in ChEMBL document CHEMBL1132567, “Structure-activity studies of conantokins as human N-methyl-D-aspartate receptor modulators” (J Med Chem, 1999).
Starred links: 1 amine or outer side, 2 acyl side, 3 side chain; linkers in the order of their positions; H or OH if unused. Positions of bridges follow the written chain, without caps; N, C: chain ends. Non-standard residues stand in square brackets, D forms with d. Residues, ends and D or L forms follow the SMILES beside them. X1 = NC(=O)CC[C@@H](C(=O)[*:2])[C@H](CC(N)=O)N[*:1]; NMeN = CN[C@@H](CC(N)=O)C(=O)O

Experiments:
[1] = biological target: Glutamate [NMDA] receptor; experiment: The compound was tested for the inhibitory activity against N-methyl-D-aspartate glutamate receptor from mid-frontal region of human brain by measuring spermine-enhanced [3H]- MK-801 binding
In short: (§1)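 Crude synaptosomal membranes from the named human brain region, frozen at -70°C, then washed in water and in 5 mM Tris-HCl pH 7.4. Duplicate tubes at room temperature held membranes (about 0.25 mg/mL protein), 30 μM spermine, 2 nM [3H]MK-801 and peptide at 10^-9–10^-4 M, without added Ca2+ or with 1.5 mM CaCl2. Nonspecific binding was taken with 3 μM unlabeled MK-801. After 45 min, samples were filtered onto GF/B and counted by scintillation.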

[2] = biological target: Glutamate [NMDA] receptor; experiment: The compound was tested for the inhibitory activity against N-methyl-D-aspartate glutamate receptor from superior temporal region of human brain by measuring spermine-enhanced [3H]- MK-801 binding; in short: as §1
[3] = biological target: Glutamate [NMDA] receptor; experiment: The compound was tested for the inhibitory activity against N-methyl-D-aspartate glutamate receptor from sensorimotor gyri region of human brain by measuring spermine-enhanced [3H]- MK-801 binding; in short: as §1

Compound	IC50 [1] [nM]	IC50 [2] [nM]	IC50 [3] [nM]
CC[C@@H](C)[C@H](NC(=O)[C@H](CC(C)C)NC(=O)[C@@H]1CCC(=O)NCCCC[C@H](NC(=O)[C@H](CCC(N)=O)NC(=O)[C@H](CC(C)C)NC(=O)[C@H](CCC(=O)O)NC(=O)[C@H](CCC(=O)O)NC(=O)[C@H](CCC(=O)O)NC(=O)CN)C(=O)N[C@@H](CC(N)=O)C(=O)N[C@H](CCC(N)=O)C(=O)N1)C(=O)N[C@@H](CCCN=C(N)N)C(=O)N[C@@H](CCC(=O)O)C(=O)N[C@@H](CCCCN)C(=O)N[C@@H](CO)C(=O)N[C@@H](CC(N)=O)C(N)=O	8480		
CC[C@@H](C)[C@H](NC(=O)[C@H](CC(C)C)NC(=O)[C@H](CCC(=O)O)[C@H](CCC(N)=O)NC(=O)[C@H](CC(N)=O)NC(=O)[C@H](CCC(=O)O)NC(=O)[C@H](CCC(N)=O)NC(=O)[C@H](CC(C)C)NC(=O)[C@H](CCC(=O)O)NC(=O)[C@H](CCC(=O)O)NC(=O)[C@H](CCC(=O)O)NC(=O)CN)C(=O)N[C@@H](CCCN=C(N)N)C(=O)N[C@@H](CCC(=O)O)C(=O)N[C@@H](CCCCN)C(=O)N[C@@H](CO)C(=O)N[C@@H](CC(N)=O)C(N)=O	69	21	59
CC[C@H](C)[C@H](NC(=O)[C@H](CC(C)C)NC(=O)[C@H](CCC(=O)O)NC(=O)[C@H](CCC(N)=O)NC(=O)[C@H](CC(N)=O)NC(=O)[C@H](C)NC(=O)[C@H](CCC(N)=O)NC(=O)[C@H](CC(C)C)NC(=O)[C@H](CCC(=O)O)NC(=O)[C@H](CCC(=O)O)NC(=O)[C@H](CCC(=O)O)NC(=O)CN)C(=O)N[C@@H](CCCN=C(N)N)C(=O)N[C@@H](CCC(=O)O)C(=O)N[C@@H](CCCCN)C(=O)N[C@@H](CO)C(=O)N[C@@H](CC(N)=O)C(N)=O	3360	1680	766
CC[C@H](C)[C@H](NC(=O)[C@H](CC(C)C)NC(=O)[C@H](CCC(=O)O)NC(=O)[C@H](CCC(N)=O)NC(=O)[C@H](CC(N)=O)NC(=O)[C@H](CCCCN)NC(=O)[C@H](CCC(N)=O)NC(=O)[C@H](CC(C)C)NC(=O)[C@H](CCC(=O)O)NC(=O)[C@H](CCC(=O)O)NC(=O)[C@H](CCC(=O)O)NC(=O)CN)C(=O)N[C@@H](CCCN=C(N)N)C(=O)N[C@@H](CCC(=O)O)C(=O)N[C@@H](CCCCN)C(=O)N[C@@H](CO)C(=O)N[C@@H](CC(N)=O)C(N)=O	11000		
CC[C@H](C)[C@@H]1NC(=O)[C@H](CC(C)C)NC(=O)[C@@H](NC(=O)[C@H](CCC(N)=O)[C@H](CC(N)=O)NC(=O)[C@H](C)NC(=O)[C@H](CCC(N)=O)NC(=O)[C@H](CC(C)C)NC(=O)[C@H](CCC(=O)O)NC(=O)[C@H](CCC(=O)O)NC(=O)[C@H](CCC(=O)O)NC(=O)CN)CCC(=O)NCCCC[C@@H](C(=O)N[C@@H](CCC(=O)O)C(=O)N[C@@H](CCCCN)C(=O)N[C@@H](CO)C(=O)N[C@@H](CC(N)=O)C(N)=O)NC1=O (H-GEEELQA[X1]ELIKEKSN-NH2; lactam 9-12)	> 20000		
CSCC[C@H](NC(=O)[C@H](CCCCN)NC(=O)[C@H](CCC(N)=O)NC(=O)[C@H](Cc1ccc(O)cc1)NC(=O)[C@H](CCC(=O)O)NC(=O)[C@H](CCC(=O)O)NC(=O)[C@H](CCC(=O)O)NC(=O)CN)C(=O)N[C@@H](CC(C)C)C(=O)N[C@@H](CCC(=O)O)C(=O)N(C)[C@@H](CC(N)=O)C(=O)N[C@@H](CC(C)C)C(=O)N[C@@H](CCCN=C(N)N)C(=O)N[C@@H](CCC(=O)O)C(=O)N[C@@H](C)C(=O)N[C@@H](CCC(=O)O)C(=O)N[C@H](C(=O)N[C@@H](CCCCN)C(=O)N[C@@H](CCCCN)C(=O)N[C@@H](CC(N)=O)C(=O)N[C@@H](C)C(N)=O)C(C)C (H-GEEEYQKMLE[NMeN]LREAEVKKNA-NH2)	125		
H-GEEELQEDQELIREKSD-NH2	20	9	18
H-GEEELQEN-NH2	94	23	58
H-GEEEYQANQELIREKSN-NH2	546	570	475
H-GEEEYQKNQELIREKSN-NH2	99	56	47
